Data from ChEMBL document CHEMBL1148725, “2,2,2-Trichloro-N-({2-[2-(dimethylamino)ethyl]-1,3-dioxo-2,3-dihydro-1H-benzo[de]isoquinolin- 5-yl}carbamoyl)acetamide (UNBS3157), a novel nonhematotoxic naphthalimide derivative with potent antitumor activity” (J Med Chem, 2007).
Activity calls are given as the source filed them. The calls are words filed in the database; no cut-off is given here.

Key:
Mus musculus [1] = test: Hematotoxicity in B6D2F1 mouse assessed as platelet count at 5 mg/kg, iv; format: organism-based; parameters: dose 5 mg/kg, route intravenous; conditions: in vivo
Mus musculus [2] = test: Hematotoxicity in B6D2F1 mouse assessed as RBC count at 5 mg/kg, po; format: organism-based; parameters: dose 5 mg/kg, route oral; conditions: in vivo
Mus musculus [3] = test: Hematotoxicity in B6D2F1 mouse assessed as RBC count at 10 mg/kg, po; format: organism-based; parameters: dose 10 mg/kg, route oral; conditions: in vivo
[4] = Toxicity in ip dosed B6D2F1 mouse; format: organism-based; conditions: in vivo
Method in brief: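 Acute MTD was set by a single i.p. dose to groups of three healthy female B6D2F1 mice, at 2.5, 5, 10, 20, 40, 80 and 160 mg/kg. The MTD is the dose just below the lowest dose that killed at least one mouse.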

Mus musculus [5] = test: Toxicity in B6D2F1 mouse at 40 mg/kg, ip; format: organism-based; parameters: dose 40 mg/kg, route intraperitoneal; conditions: in vivo
Mus musculus [6] = test: Hematotoxicity in B6D2F1 mouse assessed as platelet count at 2.5 mg/kg, po; format: organism-based; parameters: dose 2.5 mg/kg, route oral; conditions: in vivo
Mus musculus [7] = test: Hematotoxicity in B6D2F1 mouse assessed as platelet count at 5 mg/kg, po; format: organism-based; parameters: dose 5 mg/kg, route oral; conditions: in vivo
[8] = Antiproliferative activity against Hs683 cells after 72 hrs by MTT assay; format: functional, cell-based, Homo sapiens, Hs 683; conditions: Homo sapiens, Hs 683, 72 h
Method in brief: (§1)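 Cells cultured with each compound for three days; growth then read by the MTT colorimetric assay and reported as IC50 (µM).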

Homo sapiens = species: Homo sapiens; test: Inhibition of human topoisomerase 2 at 50 uM by plasmid linearization assay
Mus musculus [9] = test: Hematotoxicity in B6D2F1 mouse assessed as WBC count at 2.5 mg/kg, po; format: organism-based; parameters: dose 2.5 mg/kg, route oral; conditions: in vivo
Mus musculus [10] = test: Hematotoxicity in B6D2F1 mouse assessed as WBC count at 10 mg/kg, po; format: organism-based; parameters: dose 10 mg/kg, route oral; conditions: in vivo
Mus musculus [11] = test: Hematotoxicity in B6D2F1 mouse assessed as WBC count at 5 mg/kg, po; format: organism-based; parameters: dose 5 mg/kg, route oral; conditions: in vivo
Mus musculus [12] = test: Hematotoxicity in B6D2F1 mouse assessed as platelet count at 10 mg/kg, po; format: organism-based; parameters: dose 10 mg/kg, route oral; conditions: in vivo
L1210 [13] = test: Antitumor activity in L1210 cells xenografted B6D2F1 mouse at 80 mg/kg, ip relative to control; format: functional; conditions: route intraperitoneal
Method in brief: (§2)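 Mice grafted with L1210 leukaemia cells on day 0, then dosed i.p. four times weekly on days 1-4 and 8-11. Five mice per group. Outcome is %T/C, the median survival of treated over control. Kruskal-Wallis test followed by Dunn comparisons against control.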

Mus musculus [14] = test: Hematotoxicity in B6D2F1 mouse assessed as WBC count at 2.5 mg/kg, iv; format: organism-based; parameters: dose 2.5 mg/kg, route intravenous; conditions: in vivo
HCT-15 = test: Antiproliferative activity against HCT15 cells after 72 hrs by MTT assay; format: functional, cell-based, Homo sapiens; conditions: Homo sapiens, HCT-15, 72 h; method in brief: as §1
A549 = test: Antiproliferative activity against A549 cells after 72 hrs by MTT assay; format: functional, cell-based, Homo sapiens; conditions: Homo sapiens, A549, 72 h; method in brief: as §1
Mus musculus [15] = test: Hematotoxicity in B6D2F1 mouse assessed as platelet count at 2.5 mg/kg, iv; format: organism-based; parameters: dose 2.5 mg/kg, route intravenous; conditions: in vivo
L1210 [16] = test: Antitumor activity in L1210 cells xenografted B6D2F1 mouse at 40 mg/kg, ip relative to control; format: functional; conditions: route intraperitoneal; method in brief: as §2
[17] = Antiproliferative activity against U373MG cells after 72 hrs by MTT assay; format: functional, cell-based, Homo sapiens, U-373MG ATCC; conditions: Homo sapiens, U373 MG, 72 h; method in brief: as §1
L1210 [18] = test: Antitumor activity in L1210 cells xenografted B6D2F1 mouse at 10 mg/kg, ip relative to control; format: functional; conditions: route intraperitoneal; method in brief: as §2
Mus musculus [19] = test: Hematotoxicity in B6D2F1 mouse assessed as RBC count at 2.5 mg/kg, iv; format: organism-based; parameters: dose 2.5 mg/kg, route intravenous; conditions: in vivo
Mus musculus [20] = test: Hematotoxicity in B6D2F1 mouse assessed as RBC count at 5 mg/kg, iv; format: organism-based; parameters: dose 5 mg/kg, route intravenous; conditions: in vivo
L1210 [21] = test: Antitumor activity in L1210 cells xenografted B6D2F1 mouse at 5 mg/kg, ip relative to control; format: functional; conditions: route intraperitoneal; method in brief: as §2
MCF7 = test: Antiproliferative activity against MCF7 cells after 72 hrs by MTT assay; format: functional, cell-based, Homo sapiens; conditions: Homo sapiens, MCF7, 72 h; method in brief: as §1
L1210 [22] = test: Antitumor activity in L1210 cells xenografted B6D2F1 mouse at 20 mg/kg, ip relative to control; format: functional; conditions: route intraperitoneal; method in brief: as §2
LoVo = test: Antiproliferative activity against LoVo cells after 72 hrs by MTT assay; format: functional, cell-based, Homo sapiens; conditions: Homo sapiens, LoVo, 72 h; method in brief: as §1
Mus musculus [23] = test: Toxicity in B6D2F1 mouse at 80 mg/kg, ip; format: organism-based; parameters: dose 80 mg/kg, route intraperitoneal; conditions: in vivo
Method in brief: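 Healthy female B6D2F1 mice, 10 per group, dosed i.p. in DMSO/saline (5:95 v/v) three times weekly for five weeks at two levels set relative to MTD; sacrificed 3 days after final dose; platelet, RBC and WBC counted by Coulter counter.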

Mus musculus [24] = test: Hematotoxicity in B6D2F1 mouse assessed as RBC count at 2.5 mg/kg, po; format: organism-based; parameters: dose 2.5 mg/kg, route oral; conditions: in vivo
Mus musculus [25] = test: Hematotoxicity in B6D2F1 mouse assessed as WBC count at 5 mg/kg, iv; format: organism-based; parameters: dose 5 mg/kg, route intravenous; conditions: in vivo

In the case of CC(=O)Nc1cc2c3c(cccc3c1)C(=O)N(CCN(C)C)C2=O, the Activity (Mus musculus [1]) is reported as 351 10^3 /uL, the Activity (Mus musculus [2]) is reported as 10.25 10^6 /uL and the Activity (Mus musculus [3]) is reported as 9.64 10^6 /uL. For the same compound, the MTD [4] was 40 mg/kg, the Activity (Mus musculus [5]) was “Toxic” and the Activity (Mus musculus [6]) was 961 10^3 /uL. For the same compound, the Activity (Mus musculus [7]) was 968 10^3 /uL, the IC50 [8] was > 10 µM and the Activity (Homo sapiens) was “Active”. For the same compound, the Activity (Mus musculus [9]) was 2.66 10^3 /uL, the Activity (Mus musculus [10]) was 2.66 10^3 /uL and the Activity (Mus musculus [11]) was 2.74 10^3 /uL. The Activity (Mus musculus [12]) was 922 10^3 /uL, the Activity (L1210 [13]) was 47% and the Activity (Mus musculus [14]) was 3.97 10^3 /uL. The IC50 (HCT-15) was 7.8 µM, the IC50 (A549) was > 10 µM and the Activity (Mus musculus [15]) was 470 10^3 /uL. It also gave an Activity (L1210 [16]) of 48%, an IC50 [17] of 9 µM and an Activity (L1210 [18]) of 149%. For the same compound, the Activity (Mus musculus [19]) was 9.74 10^6 /uL, the Activity (Mus musculus [20]) was 9.59 10^6 /uL and the Activity (L1210 [21]) was 111%. For the same compound, the IC50 (MCF7) was > 10 µM, the Activity (L1210 [22]) was >300% and the IC50 (LoVo) was > 10 µM. The Activity (Mus musculus [23]) was “Toxic”, the Activity (Mus musculus [24]) was 10.01 10^6 /uL and the Activity (Mus musculus [25]) was 2.5 10^3 /uL.
